The source made the active and inactive calls. The calls are words filed in the database; no cut-off is given here.
What was measured:
[1] = Growth inhibition of human HepG2 cells measured after 72 hrs by MTT assay; format: functional, cell-based; settings: HepG2, 72 h
How it was run: (§1)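 Cells seeded at 1 x 10^4/100 µL, treated 24 h later with drug diluted from 2 mmol/L DMSO stock (0.01% DMSO final), 72 h incubation. MTT added for 3 h at 37°C, formazan dissolved in 0.1 N HCl/isopropanol, OD read at 550/630 nm. Eight replicates per concentration, mean ± SD. IC50 from curve fitting. Cells kept at 37°C in humidified CO2.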

[2] = Growth inhibition of human EAhy926 cells measured after 72 hrs by MTT assay; format: functional, cell-based; settings: EA.hy 926, 72 h; how it was run: as §1
[3] = Growth inhibition of human K562 cells measured after 72 hrs by MTT assay; format: functional, cell-based; settings: K562, 72 h; how it was run: as §1
[4] = Cell cycle arrest in human HepG2 cells assessed as accumulation of cells with 4N DNA content at growth inhibitory IC50 measured after 24 hrs by propidium iodide-staining based FACS analysis relative to control; format: functional; set-up: scale not given: the % may be the effect or the level left
[5] = Cytostatic activity against human MCF10A cells assessed as cell survival up to 25 uM measured after 72 hrs by MTT assay relative to control; format: ADME, cell-based, MCF-10A; settings: read-out: Survival
[6] = Cell cycle arrest in human HepG2 cells assessed as accumulation in G2/M phase at growth inhibitory IC50 measured after 8 hrs by propidium iodide-staining based FACS analysis (reference value: 28%); format: functional; set-up: scale not given: the % may be the effect or the level left
HepG2 [7] = test: Inhibition of beta-tubulin polymerization in human HepG2 cells assessed as multi-polar spindle formation at 185 to 190 nM measured after 24 hrs by DAPI staining based immunofluorescence analysis; format: cell-based
How it was run: (§2)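 HepG2 cells grown on coverslips were treated 24 h with 185 nM drug, with 0.01% DMSO vehicle as control. Cells fixed in 3.7% buffered paraformaldehyde and immunostained for β-tubulin (AlexaFluor-488 secondary, 40 min). F-actin labelled with phalloidin, DNA with DAPI mounting medium. Imaged by fluorescence microscopy.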

[8] = Cell cycle arrest in human HepG2 cells assessed as decrease in S phase at growth inhibitory IC50 measured after 24 hrs by propidium iodide-staining based FACS analysis; format: functional
[9] = Antiproliferative activity against human MCF7 cells measured after 72 hrs by MTT assay; format: functional, cell-based; settings: MCF7, 72 h; how it was run: as §1
[10] = Antiproliferative activity against CA-4-resistant human A549 cells measured after 72 hrs by MTT assay; format: functional, cell-based; settings: A549, 72 h
How it was run: (§3)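 Cells seeded at 1 × 10^4 per well and left 24 h, then exposed to graded compound concentrations (stock 2 mmol/L in DMSO, final DMSO 0.01% in medium) for 72 h at 37 °C in humidified CO2. MTT (5 mg/mL) added for 3 h; formazan dissolved in 0.1 N HCl/isopropanol and read at 550/630 nm. Eight replicate wells per concentration; IC50 from curve fitting.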

HepG2 [11] = test: Induction of micronuclei formation in human HepG2 cells at 185 to 190 nM measured after 24 hrs by DAPI staining based immunofluorescence analysis; format: functional, cell-based; how it was run: as §2
Colon 26 = test: Potency index, ratio of combretastatin A-4 IC50 to compound IC50 for mouse Colon 26 cells; format: functional
HepG2 [12] = test: Inhibition of beta-tubulin polymerization in human HepG2 cells assessed as DNA fragmentation at 185 to 190 nM measured after 24 hrs by DAPI staining based immunofluorescence analysis; format: cell-based; how it was run: as §2
[13] = Antiproliferative activity against human HaCaT cells measured after 72 hrs by MTT assay; format: functional, cell-based; how it was run: as §3
Sus scrofa [14] = organism: Sus scrofa; test: Induction of porcine brain tubulin polymerization assessed as time required to reach maxium effect at 10 uM measured every 1 min for 40 mins in presence of GTP
K562 = test: Cytostatic activity against human K562 cells up to 25 uM measured after 72 hrs by MTT assay; format: functional, cell-based; how it was run: as §1
[15] = Cell cycle arrest in human HepG2 cells assessed as decrease in accumulation of G2/M phase at growth inhibitory IC50 measured after 72 hrs by propidium iodide-staining based FACS analysis; format: functional
[16] = Cell cycle arrest in human HepG2 cells assessed as >4N DNA content at growth inhibitory IC50 measured after 24 hrs by propidium iodide-staining based FACS analysis relative to control; format: functional; set-up: scale not given: the % may be the effect or the level left
HepG2 [17] = test: Cytostatic activity against human HepG2 cells up to 25 uM measured after 72 hrs by MTT assay; format: functional, cell-based; how it was run: as §1
[18] = Cell cycle arrest in human HepG2 cells assessed as increase in G2/M phase accumulation at growth inhibitory IC50 after 8 hrs by propidium iodide-staining based FACS analysis relative to combretastatin A-4; format: functional; set-up: scale not given: the % may be the effect or the level left
Sus scrofa [19] = organism: Sus scrofa; test: Inhibition of porcine brain tubulin polymerization at 50 uM measured every 1 min for 40 mins in presence of GTP
HT-29 = test: Potency index, ratio of IC50 for combretastatin A-4 to IC50 for test compound against human HT-29 cells; format: functional
HepG2 [20] = test: Induction of apoptosis in human HepG2 cells assessed as increase in apoptotic cells at growth inhibitory IC50 measured after 48 hrs by Annexin V-FITC/propidium iodide staining-based flow cytometric analysis relative to control; format: functional, cell-based
[21] = Antiproliferative activity against mouse Colon 26 cells measured after 72 hrs by MTT assay; format: functional, cell-based; settings: Colon 26, 72 h; how it was run: as §3
[22] = Cell cycle arrest in human HepG2 cells assessed as decrease in G0/G1 phase at growth inhibitory IC50 measured after 24 hrs by propidium iodide-staining based FACS analysis; format: functional
HepG2 [23] = test: Induction of apoptosis in human HepG2 cells assessed as necrotic cells at 0.19 to 0.28 uM measured after 48 hrs by Annexin V-FITC/propidium iodide staining-based flow cytometric analysis relative to control; format: functional
HepG2 [24] = test: Inhibition of beta-tubulin polymerization in human HepG2 cells assessed as formation of pseudo G1 phase multinucleated cells at 185 to 190 nM measured after 24 hrs by DAPI staining based immunofluorescence analysis; format: cell-based; how it was run: as §2
EA.hy 926 [25] = test: Cytostatic activity against human EAhy926 cells up to 25 uM measured after 72 hrs by MTT assay; format: functional, cell-based; how it was run: as §1
[26] = Cell cycle arrest in human HepG2 cells assessed as accumulation of hypoploid sub-G1 cells at growth inhibitory IC50 measured after 72 hrs by propidium iodide-staining based FACS analysis; format: functional
EA.hy 926 [27] = test: Induction of apoptosis in human EAhy926 cells assessed as increase in apoptotic cells at growth inhibitory IC50 measured after 48 hrs by Annexin V-FITC/propidium iodide staining-based flow cytometric analysis relative to control; format: functional, cell-based
[28] = Antiproliferative activity against CA-4-resistant human HT-29 cells measured after 72 hrs by MTT assay; format: functional, cell-based; settings: HT-29, 72 h; how it was run: as §3
[29] = Cytotoxicity against human NHEK measured after 72 hrs by MTT assay; format: toxicity; how it was run: as §1
HepG2 [30] = test: Inhibition of beta-tubulin polymerization in human HepG2 cells assessed as mitotic slippage at 185 to 190 nM measured after 24 hrs by DAPI staining based immunofluorescence analysis; format: cell-based; how it was run: as §2
EA.hy 926 [31] = test: Induction of apoptosis in human EAhy926 cells assessed as necrotic cells at 0.19 to 0.28 uM measured after 48 hrs by Annexin V-FITC/propidium iodide staining-based flow cytometric analysis relative to control; format: functional
A549 = test: Potency index, ratio of combretastatin A-4 IC50 to compound IC50 for human A549 cells; format: functional
HepG2 [32] = test: Inhibition of beta-tubulin polymerization in human HepG2 cells assessed as induction of mitotic ploidity at 185 to 190 nM measured after 24 hrs by DAPI staining based immunofluorescence analysis; format: cell-based; how it was run: as §2
Sus scrofa [33] = organism: Sus scrofa; test: Inhibition of porcine brain tubulin polymerization at 10 uM measured every 1 min for 40 mins in presence of GTP
Sus scrofa [34] = organism: Sus scrofa; test: Inhibition of porcine brain tubulin polymerization measured every 1 min for 40 mins in presence of GTP
[35] = Antiproliferative activity against CA-4-resistant human MDA-MB-231 cells measured after 72 hrs by MTT assay; format: functional, cell-based; settings: MDA-MB-231, 72 h; how it was run: as §1
EA.hy 926 [36] = test: Antiangiogenic activity against human EAhy926 assessed as inhibition of capillary tube formation at 0.28 uM after 72 hrs by matrigel assay; format: functional
How it was run: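 EA.hy 926 cells (4 x 10^4) plated onto Matrigel pre-set 30 min at 37°C in complete DMEM; after 24 h medium replaced by EBM2 alone (control) or EBM2 with 0.28 µM or 0.11 µM drug. Capillary tube formation followed by inverted microscopy up to 72 h.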

COc1ccc(/C=C\c2cccc3c2oc(=O)n3C)cc1
IC50 [1]: 47.2 µM
IC50 [2]: > 50 µM
IC50 [3]: > 50 µM

COc1cc(/C=C\c2cccc3oc(=O)n(C)c23)cc(OC)c1OC
IC50 [1]: 19 µM
IC50 [2]: 14.8 µM
IC50 [3]: 10.1 µM

COc1ccc(/C=C\c2ccc3oc(=O)n(C)c3c2)cc1OC
IC50 [1]: 42.1 µM
IC50 [2]: > 50 µM
IC50 [3]: > 50 µM

COc1cc(/C=C\c2cccc3oc(=O)n(C)c23)cc(OC)c1
IC50 [1]: 18 µM
IC50 [2]: 29.4 µM
IC50 [3]: 11.3 µM

COc1cc(/C=C\c2ccc3c(c2)oc(=O)n3C)cc(OC)c1OC
Activity [4]: 80%
viability at 72 h [5]: 70%
Activity [6]: 39%
inhibition (HepG2 [7]): Active
Activity [8]: Active
IC50 [9]: 0.07 µM
IC50 [10]: 0.06 µM
Activity (HepG2 [11]): Active
Ratio IC50 (Colon 26): 9
inhibition (HepG2 [12]): Active
IC50 [13]: 0.06 µM
TIME (Sus scrofa [14]): 0.333 h
Activity (K562): Active
Activity [15]: Active
Activity [16]: 9%
Activity (HepG2 [17]): Active
Activity [18]: 6%
inhibition (Sus scrofa [19]): Active
Ratio IC50 (HT-29): >10
Activity (HepG2 [20]): Active
IC50 [1]: 0.19 µM
IC50 [21]: 0.05 µM
Activity [22]: Active
Activity (HepG2 [23]): 20%
inhibition (HepG2 [24]): Active
Activity (EA.hy 926 [25]): Active
Activity [26]: Active
Activity (EA.hy 926 [27]): Active
IC50 [28]: 0.25 µM
Activity [29]: Non-Toxic
inhibition (HepG2 [30]): Active
Activity (EA.hy 926 [31]): 20%
Ratio IC50 (A549): 50
IC50 [2]: 0.28 µM
inhibition (HepG2 [32]): Active
IC50 [3]: 0.73 µM
inhibition (Sus scrofa [33]): 40%
inhibition (Sus scrofa [34]): Dose-dependent effect
IC50 [35]: 0.168 µM
inhibition (EA.hy 926 [36]): Active

COc1ccc(/C=C\c2ccc3oc(=O)n(C)c3c2)cc1
IC50 [1]: 48.1 µM
IC50 [2]: 15.1 µM
IC50 [3]: 24.2 µM

COc1cc(/C=C\c2cccc3c2oc(=O)n3C)cc(OC)c1OC
IC50 [1]: 1.07 µM
IC50 [2]: 10.3 µM
IC50 [3]: 0.71 µM

COc1ccc(/C=C\c2ccc3c(c2)oc(=O)n3C)cc1OC
IC50 [1]: 38.3 µM
IC50 [2]: > 50 µM
IC50 [3]: > 50 µM

COc1ccc(/C=C\c2ccc3c(c2)oc(=O)n3C)cc1
IC50 [1]: > 50 µM
IC50 [2]: > 50 µM
IC50 [3]: > 50 µM

COc1ccc(/C=C\c2cccc3c2oc(=O)n3C)cc1OC
IC50 [1]: 30.2 µM
IC50 [2]: > 50 µM
IC50 [3]: > 50 µM

COc1cc(/C=C\c2cccc3c2oc(=O)n3C)cc(OC)c1
IC50 [1]: 4.25 µM
IC50 [2]: 9.53 µM
IC50 [3]: 0.95 µM

COc1cc(/C=C\c2ccc3oc(=O)n(C)c3c2)cc(OC)c1OC
IC50 [1]: 39.7 µM
IC50 [2]: > 50 µM
IC50 [3]: > 50 µM

COc1ccc(/C=C\c2cccc3oc(=O)n(C)c23)cc1
IC50 [1]: 16.1 µM
IC50 [2]: 39.9 µM
IC50 [3]: 0.96 µM

COc1ccc(/C=C\c2cccc3oc(=O)n(C)c23)cc1OC
IC50 [1]: > 50 µM
IC50 [2]: > 50 µM
IC50 [3]: 2.07 µM
